# Measured values from ChEMBL document CHEMBL1124627, “Long-acting dihydropyridine calcium antagonists. 3. Synthesis and structure-activity relationships for a series of 2-[(heterocyclylmethoxy)methyl] derivatives” (J Med Chem, 1989).
# Legend:
# [1] = target: Voltage-dependent L-type calcium channel subunit alpha-1C (Rattus norvegicus, UniProt P22002); test: Selectivity for vascular (Ca pIC50) over cardiac (negative inotropy IC25) calcium channels; assay type: functional
# Cavia porcellus = species on record: Cavia porcellus; test: Negative logarithm of the molar concentration required to depress contraction in the Langendorff-perfused guinea pig heart by 25%.; assay type: functional
# Rattus norvegicus = species on record: Rattus norvegicus; test: Negative logarithm of molar concentration required to block calcium-induced contraction of potassium depolarized rat aorta by 50%; assay type: functional
# Canis familiaris = test: Coronary vasodilator activity in dogs, after administration of a dose of 150 micorg/kg intravenously; assay type: functional, Canis lupus familiaris
# Procedure, shortened: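 Anesthetized beagle dogs fitted with catheters for blood pressure, left ventricular pressure and intravenous dosing. Coronary blood flow was measured by hydrogen clearance with platinum electrodes in the coronary sinus and femoral artery, and cardiac output by thermodilution. Coronary vascular resistance was derived from these measurements. A single intravenous dose was given, and the CVR fall was followed over time to assess duration of action.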
# Voltage-dependent L-type calcium channel subunit alpha-1C, sequence (P22002 whole entry, the tested form may be a part): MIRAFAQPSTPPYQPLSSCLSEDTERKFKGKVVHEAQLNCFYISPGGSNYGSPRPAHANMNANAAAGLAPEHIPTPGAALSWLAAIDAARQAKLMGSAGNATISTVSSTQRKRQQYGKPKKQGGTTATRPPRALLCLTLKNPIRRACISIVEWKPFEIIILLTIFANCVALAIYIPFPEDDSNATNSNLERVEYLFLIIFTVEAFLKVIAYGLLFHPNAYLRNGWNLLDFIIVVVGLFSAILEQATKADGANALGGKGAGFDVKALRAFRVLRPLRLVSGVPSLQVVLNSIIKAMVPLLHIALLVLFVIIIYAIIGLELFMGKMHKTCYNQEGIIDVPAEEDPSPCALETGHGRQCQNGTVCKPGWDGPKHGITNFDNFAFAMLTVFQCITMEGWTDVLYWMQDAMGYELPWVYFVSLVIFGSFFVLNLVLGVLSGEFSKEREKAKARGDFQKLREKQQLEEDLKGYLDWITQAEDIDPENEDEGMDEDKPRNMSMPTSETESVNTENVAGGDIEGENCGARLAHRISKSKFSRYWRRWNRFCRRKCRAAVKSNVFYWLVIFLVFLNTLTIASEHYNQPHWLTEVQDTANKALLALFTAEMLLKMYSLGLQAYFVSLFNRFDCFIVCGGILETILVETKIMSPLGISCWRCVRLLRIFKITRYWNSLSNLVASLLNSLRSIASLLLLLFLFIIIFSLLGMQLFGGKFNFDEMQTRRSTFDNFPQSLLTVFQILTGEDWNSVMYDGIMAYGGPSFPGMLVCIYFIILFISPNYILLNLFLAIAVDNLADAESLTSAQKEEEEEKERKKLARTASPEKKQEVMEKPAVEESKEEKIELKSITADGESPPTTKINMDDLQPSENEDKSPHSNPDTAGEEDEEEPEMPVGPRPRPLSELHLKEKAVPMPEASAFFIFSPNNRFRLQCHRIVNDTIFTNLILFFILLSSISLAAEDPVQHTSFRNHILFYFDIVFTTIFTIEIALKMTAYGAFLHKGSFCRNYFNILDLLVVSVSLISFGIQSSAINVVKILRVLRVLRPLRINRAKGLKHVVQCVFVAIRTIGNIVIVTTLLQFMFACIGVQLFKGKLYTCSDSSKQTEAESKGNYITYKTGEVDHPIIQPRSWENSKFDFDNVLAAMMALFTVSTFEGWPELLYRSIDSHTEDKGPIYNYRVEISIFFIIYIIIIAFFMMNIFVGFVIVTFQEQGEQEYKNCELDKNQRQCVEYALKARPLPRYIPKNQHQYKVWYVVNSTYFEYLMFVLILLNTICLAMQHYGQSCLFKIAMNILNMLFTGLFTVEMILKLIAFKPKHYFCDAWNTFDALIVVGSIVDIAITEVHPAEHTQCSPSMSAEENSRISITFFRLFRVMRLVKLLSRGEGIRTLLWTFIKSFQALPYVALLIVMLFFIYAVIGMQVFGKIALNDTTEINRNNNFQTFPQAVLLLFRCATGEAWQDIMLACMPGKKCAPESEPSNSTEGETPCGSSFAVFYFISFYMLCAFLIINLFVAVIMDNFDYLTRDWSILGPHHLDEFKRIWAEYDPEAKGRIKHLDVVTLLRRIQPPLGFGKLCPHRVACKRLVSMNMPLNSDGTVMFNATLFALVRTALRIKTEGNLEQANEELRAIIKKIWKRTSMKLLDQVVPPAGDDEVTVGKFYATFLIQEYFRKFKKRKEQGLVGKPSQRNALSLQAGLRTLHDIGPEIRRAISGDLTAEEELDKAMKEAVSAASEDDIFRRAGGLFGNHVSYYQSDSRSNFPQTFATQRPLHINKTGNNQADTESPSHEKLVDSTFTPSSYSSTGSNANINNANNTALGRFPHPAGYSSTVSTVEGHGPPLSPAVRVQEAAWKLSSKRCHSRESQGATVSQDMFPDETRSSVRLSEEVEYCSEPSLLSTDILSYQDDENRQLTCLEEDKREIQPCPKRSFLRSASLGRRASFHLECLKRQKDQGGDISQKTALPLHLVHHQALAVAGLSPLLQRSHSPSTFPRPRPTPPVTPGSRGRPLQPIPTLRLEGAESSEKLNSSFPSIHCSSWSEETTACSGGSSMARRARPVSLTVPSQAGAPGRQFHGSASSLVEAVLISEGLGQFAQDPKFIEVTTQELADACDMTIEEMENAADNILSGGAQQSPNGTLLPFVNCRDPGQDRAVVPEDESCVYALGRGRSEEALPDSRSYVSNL
IC50 (Rattus norvegicus),SMILES,Selectivity index [1],pIC25 (Cavia porcellus),Decrease (Canis familiaris)
3.16 nM,CCO/C(O)=C1\C(COCc2cc(=O)n(CCO)c(N)n2)=NC(C)=C(C(=O)OC)C1c1cccc(Cl)c1Cl (centres undefined),32,7,–
3.98 nM,CCO/C(O)=C1\C(COCc2cc(O)nc(CN3CCOCC3)n2)=NC(C)=C(C(=O)OC)C1c1cccc(Cl)c1Cl (centres undefined),32,6.9,–
–,COC(=O)C1=C(C)NC(C)=C(C(=O)OC)C1c1ccccc1[N+](=O)[O-] [NIFEDIPINE],8,7.5,77%
